Only some compounds are listed: those with a hit (about 2.6% of all), similar ones and a draw of the others.
Rev-erbA mod: Rev-erb alpha (human) modulation; activity, % at 10 µM; hit rate 0.79% among 370,000; Rev-erbα–FITC-DNA binding, fluorescence polarization, 90 min; P20393; AID 1259318;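 active = activity above about 14%, limit read from the data; passing the limit was not always enough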;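 also: 0% = DMSO wells with 35 nM protein and 100% = DMSO wells with 750 nM protein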
Target sequence (P20393 whole entry, looked up): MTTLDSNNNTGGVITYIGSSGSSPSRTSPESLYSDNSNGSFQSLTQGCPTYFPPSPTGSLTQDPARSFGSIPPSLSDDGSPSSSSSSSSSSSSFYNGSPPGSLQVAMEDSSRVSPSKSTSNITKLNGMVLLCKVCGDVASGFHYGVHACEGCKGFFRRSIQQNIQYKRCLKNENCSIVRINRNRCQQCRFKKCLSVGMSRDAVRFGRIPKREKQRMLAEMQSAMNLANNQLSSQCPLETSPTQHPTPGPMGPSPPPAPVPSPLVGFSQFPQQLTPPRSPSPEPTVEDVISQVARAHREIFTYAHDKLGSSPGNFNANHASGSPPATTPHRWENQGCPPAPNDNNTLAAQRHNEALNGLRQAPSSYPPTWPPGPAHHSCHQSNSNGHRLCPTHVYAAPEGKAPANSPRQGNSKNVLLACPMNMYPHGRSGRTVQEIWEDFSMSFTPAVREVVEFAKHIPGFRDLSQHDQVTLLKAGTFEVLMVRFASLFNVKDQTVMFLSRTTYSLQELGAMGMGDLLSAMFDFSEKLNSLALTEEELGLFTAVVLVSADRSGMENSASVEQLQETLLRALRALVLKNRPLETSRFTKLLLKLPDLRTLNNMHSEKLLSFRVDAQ
rCAG binder: r(CAG) repeat RNA binding; hit rate 1.3% among 370,000; TO-PRO-1 dye displacement fluorescence; inhibition, % at 3 µM; AID 651821;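 active = inhibition above the plate cutoff, the mean of all test compounds on that plate plus 3 SD, cut at about 35% in these data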;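 also: 0% = DMSO alone and 100% = 100 µM mitoxantrone as full dye displacement; higher means more dye released from RNA so lower well fluorescence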
PG9 Ab binder: binds the HIV-1 gp120 antibody PG9. TR-FRET gp120-PG9 antibody binding. inhibition, % at 6.7 µM. hit rate 0.43% among 360,000. AID 624416; in the data active = inhibition above about 8.5%
NR2E3 ag-1: activates human photoreceptor nuclear receptor NR2E3; Q9Y5X4; GST-NR2E3/biotin-RetCOR TR-FRET, 1536-well; inhibition of corepressor binding, % at 4.78 µM; hit rate 0.12% among 320,000; AID 2300;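 active = percent inhibition above the cutoff of mean plus 3 SD of all tested compounds, set per screening campaign, cut at about 20% in these data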;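 also: 0% = DMSO wells and 100% = biotin wells as full block of FRET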
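Material: NR2E3–RetCOR corepressor complex / Amount: 1.35 nM GST-NR2E3 / Medium: Tris pH 7.5 / Compound: single nominal compound dose of 4.8 µM / Incubation: 5 h at 4 °C / Technique: TR-FRET, Eu(K)-anti-GST donor, streptavidin-D2 acceptor, ex 340, em 617/671 nm / Read-out basis: percent loss of FRET ratio relative to control wells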
NR2E3 ag-2: agonists of human NR2E3 nuclear receptor; Q9Y5X4; CHO-S Gal4-NCOR/VP16-NR2E3 two-hybrid, luciferase; inhibition of corepressor binding, % at 3.98 µM; hit rate 0.35% among 360,000;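 active = inhibition above the mean of all tested compounds plus 3 SD, cut at about 70% in these data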;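 also: 0% = DMSO with NR2E3 transfected cells and 100% = cells lacking NR2E3 construct; higher means lower luciferase signal from less NR2E3 corepressor binding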
rCAG bind conf: r(CAG) RNA repeat binding, confirmation. shares compounds with rCAG binder. TO-PRO-1 dye displacement fluorescence. inhibition, % at 3 µM. hit rate 70% among 4,300. AID 652065;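 active = inhibition above a per-plate cutoff, the mean inhibition of sample wells plus 3 SD, cut at about 35% in these data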;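 also: loss of TO-PRO-1 fluorescence as compound displaces dye from 1x1 AA loop RNA; 0% = DMSO only wells and 100% = 100 µM mitoxantrone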
dCAG dye counter: disrupts DNA CAG TO-PRO-1 complex, flagging rCAG hits; shares compounds with rCAG binder; d(CAG) DNA oligo TO-PRO-1 dye displacement, fluorescence; inhibition, % at 3 µM; hit rate 94% among 4,300; AID 652068;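 active = inhibition above its plate's cutoff, the mean test-well inhibition plus 3 SD, cut at about 4.8% in these data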;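 also: 0% = DNA dye mix with DMSO and 100% = 100 µM mitoxantrone; hits displace the dye from DNA and so lower well fluorescence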
The depositor's hits bear a star; . = no result shown.

SMILES	Rev-erbA mod	rCAG binder	PG9 Ab binder	NR2E3 ag-1	NR2E3 ag-2	rCAG bind conf	dCAG dye counter
CCCCCCCCN1C(=O)[C@@H](CC(=O)N2CCN(C(=O)c3ccco3)CC2)C[C@@]2(C(=O)OC)C1=C[C@H](C1CCCC1)O[C@@H]2C	2.2	13.5	-1.1	.	.	.	.
COc1ccc2cc1Oc1cc3c(cc1OC)CC[N+](C)(C)[C@H]3Cc1ccc(cc1)Oc1c(OC)c(OC)cc3c1[C@@H](C2)[N+](C)(C)CC3	-3.6	.	.	.	.	.	.
O=C(Nc1ccccc1F)c1csc(COCCO)n1	-0.4	1.4	1.1	.	-52.5	.	.
Cn1nnnc1Sc1ncnc2scc(-c3ccc(F)cc3)c12	-0.6	4.6	1.6	0.7	36.9	.	.
CCN(c1cccc(C)c1)S(=O)(=O)c1nnc(NC(=O)c2ccco2)s1	-3.1	38.8*	0.2	1.3	9.9	28.5	6.5*
O=C(O)C1=CC[C@@H](c2ccc(Cl)cc2)N(S(=O)(=O)c2ccc(Cl)cc2)[C@H]1c1ccc(Br)cc1	-3.5	84.7*	-1.1	.	45.2	87.5*	58.4*
Nc1ccc2c(c1)C(=O)c1ccccc1-2	-1.9	2.2	-13.3	-11.0	-11.9	.	.
COc1cc2cnncc2cc1OC	2.3	-1.1	1.4	0.3	-12.1	.	.
Cc1cc(-n2c(C)cc(C(=O)COc3ccccc3[N+](=O)[O-])c2C)no1	.	2.9	-2.5	0.8	-46.3	.	.
O=C(Nc1cccc(F)c1)c1ccc2c(c1)OCO2	0.6	0.4	-1.4	2.8	-89.6	.	.
CCC(CC)c1nn2c(N)c(/C=C3\C=Nc4ccccc43)c(=O)nc2s1	8.2	9.2	-3.8	1.8	14.6	.	.
Nc1c(C(=O)Nc2ccc(S(=O)(=O)N3CCCC3)cc2)sc2nc3cc4c(cc3cc12)CCC4	0.3	38.1*	-2.7	1.2	-17.2	31.1	16.4*
CCOc1cc(/C=C2/SC(=O)N(CC(=O)N3CCc4ccccc4C3)C2=O)ccc1OCC(=O)O	-3.2	56.7*	-2.6	-2.2	-14.8	60.3*	20.7*
O=C(CSc1ccc([N+](=O)[O-])cc1)Nc1cccc(S(=O)(=O)Nc2ccccc2F)c1	0.8	49.9*	-1.5	3.4	-6.6	37.1*	12.6*
Cc1nnc2sc(-c3ccc(NC(=O)CSc4ccc(Cl)cc4)cc3)nn12	-3.6	6.6	-0.4	-1.2	-14.4	.	.
Clc1cccc(Cc2c(C3CCCCC3)nc3ccc(Br)cn23)c1	-1.2	35.9*	-0.2	.	-1.5	23.1	2.9
CCC1CCC(C(=O)NNC(=O)c2cc(-c3ccco3)[nH]n2)CC1 (stereo not given)	0.7	46.0*	0.6	4.0	4.1	4.4	2.2
O=C(N/N=C/C=C/c1ccco1)/C(=C/c1ccccc1)NC(=O)c1ccccc1	-1.4	37.5*	0.9	3.6	-20.0	21.0	13.1*
Cc1cc(C)c(C#N)c(N2CCN(C(=O)C3COc4ccccc4O3)CC2)n1 (stereo not given)	-4.0	4.5	1.8	1.6	-16.2	.	.
CC(=O)N(c1ccc2oc(=O)sc2c1)S(=O)(=O)c1cccc2cccnc12	-2.5	36.7*	0.0	-1.3	-36.1	6.0	5.3*
C=CCn1c(SCC(=O)NC2CC2)nnc1C1CC1	-2.0	2.4	-1.2	2.5	-10.7	.	.
O=C(Nc1cc([N+](=O)[O-])ccc1F)C1CCN(S(=O)(=O)c2cccs2)CC1	-2.1	3.6	-3.6	.	4.0	.	.
O=C(O)c1ccc2nc(-c3ccco3)c(-c3ccco3)nc2c1	-11.4	41.8*	-3.0	.	-27.7	46.8*	11.6*
COc1cccc(CNc2nc3cc(-c4cscc4C)sc3c(=O)n2C)c1	-1.2	10.1	1.0	.	4.0	.	.
COc1ccc([C@@H]2CC=C(C(=O)O)[C@H](c3ccc(Br)cc3)N2S(=O)(=O)c2ccc(C)cc2)cc1OC	-1.1	47.1*	-1.3	.	-30.1	43.4*	14.4*

Source: PubChem BioAssay
